Results pooled from the literature.
Lines come from different studies, so protocols differ.
NT5E: 5'-nucleotidase (NT5E, Homo sapiens, UniProt P21589)
XDH: Xanthine dehydrogenase/oxidase (XDH, Bos taurus, UniProt P80457)
MAP4K5: Mitogen-activated protein kinase kinase kinase kinase 5 (MAP4K5, Homo sapiens, UniProt Q9Y4K4)
PDGFRA: Platelet-derived growth factor receptor alpha (PDGFRA, Homo sapiens, UniProt P16234)

Cc1cc(C)c(C#N)c(SC=CC(=O)Nc2ccon2)n1  inhibition (NT5E; enzyme activity, inhibitor; 10 µM): 34%
Oc1ncnc2[nH]ncc12  inhibition (XDH; enzyme activity, inhibitor; 250 µg/mL): 99.3%
CCCCC(=O)Nc1ccc(-c2ccc3ncn(CCC)c(=O)c3c2)cn1  remaining binding (MAP4K5; binding, competition with immobilised ligand; 0.5 µM): 92%
NC/C(=C\F)COc1cccc(Cn2c(=S)[nH]c(=O)c3[nH]cnc32)c1  remaining activity (Lactoperoxidase (LPO, Bos taurus, UniProt P80025); enzyme activity, inhibitor; 20 µM): 14.2%
O=C(NS(=O)(=O)c1ccccc1)c1cc2ccccc2n1Cc1ccc(Br)c2ccccc12  inhibition (XDH; enzyme activity, inhibitor, absorbance; 10 µM): 20.3%
COc1ccc2oc(-c3ccc4nc(N)oc4c3)c/c(=N\c3ccccc3NC(=O)CCN)c2c1  remaining activity (Platelet-derived growth factor receptor alpha (PDGFRA, Homo sapiens, UniProt P16234, D842V); enzyme activity, inhibitor; 1 µM): 91%
C#Cc1cnc(Nc2ccnc(CO)c2)nc1Nc1ccccc1S(C)(=O)=NC#N (stereo not drawn)  remaining signal (PDGFRA; cell-free assay; 1 µM): 58%
COCCOCCOCCNC(=O)CSc1nc(-c2ccccc2)cc(C(F)(F)F)c1C#N  inhibition (NT5E; enzyme activity, inhibitor; 10 µM): -20%
CC(C)(O)c1coc(S(=O)(=O)NC(=O)c2cc3ccccc3n2Cc2ccc(Br)c3ccccc23)c1  inhibition (XDH; enzyme activity, inhibitor, absorbance; 10 µM): 1.21%
COC(=O)c1ccc(NC(=O)c2sc3nc(-c4ccccc4)cc(C(F)(F)F)c3c2N)cc1  inhibition (NT5E; enzyme activity, inhibitor, HPLC; 10 µM): 94%
CC(=O)ON=C1C=CC(=C(C#N)c2ccccc2)C=C1  activity vs control (Dual specificity tyrosine-phosphorylation-regulated kinase 1A (Dyrk1a, Rattus norvegicus, UniProt Q63470); enzyme activity, inhibitor, ADP detection; 20 µM): 101%
Cc1cc(C)c(C#N)c(SCC(=O)Nc2cccnc2)n1  inhibition (NT5E; enzyme activity, inhibitor; 10 µM): 5%
N#Cc1ccc(NC(=O)Nc2ccccc2)cc1  remaining binding (PDGFRA; cell-free assay, competition with immobilised ligand; 25 µM): 92%
Cc1cc(C)c(C#N)c(SCC(=O)Nc2ccon2)n1  inhibition (NT5E; enzyme activity, inhibitor; 10 µM): 3%
C1=C/COCc2cc(ccc2OCCN2CCCC2)Nc2nccc(n2)-c2cccc(c2)COC/1  remaining binding (MAP4K5; binding; 0.1 µM): 90%
